Series [1] addresses T1, MAP kinase-interacting serine/threonine-protein kinase 2 (Homo sapiens, UniProt Q9HBH9). Nature of the series: Inhibition of MNK2 (unknown origin) at 1 uM using S3 as substrate measured after 60 mins by HTRF assay relative to control. In a few lines: (§1)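 HTRF Ser/Thr KinEASE format. Mnk1 or Mnk2 enzyme (0.99 ng) incubated with compound for 60 min at room temperature with 1 μM substrate S3, 392 μM ATP, 10 mM MgCl₂ and 1 mM DTT in KinEASE enzymatic buffer. Stopped with SA-XL665 and STK antibody detection reagents; 615/665 nm signal ratio read. Single-concentration values are duplicate means; IC50 taken from inhibition curves.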
(In TR-FRET formats the signal depends on donor and acceptor labels being close together.)
Target sequence in this assay (Q9HBH9 whole entry, looked up): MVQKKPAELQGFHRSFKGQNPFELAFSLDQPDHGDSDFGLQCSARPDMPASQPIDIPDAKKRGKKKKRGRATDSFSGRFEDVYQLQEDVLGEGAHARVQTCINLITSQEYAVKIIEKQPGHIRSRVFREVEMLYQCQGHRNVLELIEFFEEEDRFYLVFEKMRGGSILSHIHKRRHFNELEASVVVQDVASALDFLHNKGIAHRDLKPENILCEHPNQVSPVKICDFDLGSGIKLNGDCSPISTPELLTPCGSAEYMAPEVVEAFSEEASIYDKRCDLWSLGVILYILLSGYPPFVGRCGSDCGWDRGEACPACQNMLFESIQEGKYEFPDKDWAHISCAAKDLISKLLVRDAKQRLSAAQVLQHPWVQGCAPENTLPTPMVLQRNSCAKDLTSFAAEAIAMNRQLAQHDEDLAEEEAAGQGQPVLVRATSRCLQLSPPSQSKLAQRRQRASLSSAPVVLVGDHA

Series [2] deals with T1, MAP kinase-interacting serine/threonine-protein kinase 2. Nature of the series: Inhibition of MNK2 (unknown origin) at 10 uM using S3 as substrate measured after 60 mins by HTRF assay relative to control. In a few lines: as §1
Target sequence in this assay (Q9HBH9 whole entry, looked up): as above
The target is the same in series [3]. Nature of the series: Inhibition of MNK2 (unknown origin) using S3 as substrate measured after 60 mins by HTRF assay.
Target sequence in this assay (Q9HBH9 whole entry): as the sequence (Q9HBH9 whole entry, looked up) above
Series [4] deals with HCT-116. Nature of the series: Antiproliferative activity against human HCT116 cells after 96 hrs by MTT assay. The series is classed as functional, cell-based. The following applies: HCT-116, 96 h. The method, boiled down:
(§2)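 Cells seeded at 2,000 per well and grown 24 h at 37 °C in 5% CO₂. Compound added over a concentration range in triplicate wells, then incubated 96 h. MTT (2 mg/mL) added for 4 h, formazan taken up in DMSO, absorbance read at 570 nm. Inhibition calculated against untreated control. IC50 is the concentration giving half inhibition; mean of three independent experiments.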
(In general: Tetrazolium assays rely on reduction of a dye to a coloured formazan, in cell work by metabolically active cells.)

The test system of series [5] is HCT-116. Nature of the series: Effect on eIF4E levels in human HCT116 cells at 1 to 4 times IC50 after 24 hrs by Western blot analysis. The series is classed as ADME, cell-based. The following applies: hct-116, 24 h. In a few lines:
(§3)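 HCT-116 cells exposed to compound at several concentrations in 0.5% DMSO, or DMSO alone, for 24 h. Cells were rinsed in ice-cold PBS and lysed in RIPA buffer (pH 8.0), 50 µg protein loaded. Run on 8% or 12% SDS-PAGE, transferred to nitrocellulose and checked for loading by Ponceau S. Blocked in 5% milk, probed overnight at 4°C for eIF4E, p-eIF4E and GAPDH, detected by ECL.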

Series [6] has as its target MAP kinase-interacting serine/threonine-protein kinase 1 (Homo sapiens) (UniProt Q9BUB5). Nature of the series: Inhibition of MNK1 (unknown origin) at 10 uM using S3 as substrate measured after 60 mins by HTRF assay relative to control. In a few lines:
as §1

Series [7] shares this target. Nature of the series: Inhibition of MNK1 (unknown origin) at 1 uM using S3 as substrate measured after 60 mins by HTRF assay relative to control. In a few lines:
as §1

For series [8], the system named is MOLM-13. Nature of the series: Antiproliferative activity against human MOLM13 cells after 96 hrs by MTT assay. The series is classed as functional, cell-based. The following applies: MOLM-13, 96 h. In a few lines:
as §2

For series [9], the target named is MAP kinase-interacting serine/threonine-protein kinase 1/2 (Homo sapiens) (UniProt Q9HBH9+Q9BUB5). Nature of the series: Inhibition of MNK1/MNK2 in human HCT116 cells assessed as reduction in eIF4E phosphorylation at Ser209 residue after 24 hrs by Western blot analysis. The class given is cell-based. The method, boiled down: as §3
In series [10] the target is MAP kinase-interacting serine/threonine-protein kinase 1 (Homo sapiens) (UniProt Q9BUB5). Nature of the series: Inhibition of MNK1 (unknown origin) at 0.1 uM using S3 as substrate measured after 60 mins by HTRF assay relative to control. The method, boiled down:
as §1

Series [11] deals with THP-1. Nature of the series: Antiproliferative activity against human THP1 cells after 96 hrs by MTT assay. The class given is functional, cell-based. The following applies: THP-1, 96 h. In a few lines:
as §2

From ChEMBL document CHEMBL4229533, “Design and synthesis of novel 6-hydroxy-4-methoxy-3-methylbenzofuran-7-carboxamide derivatives as potent Mnks inhibitors by fragment-based drug design” (Bioorg Med Chem, 2018) come the findings set out here.

Each structure is given as a SMILES string. pIC50: −log10 of the molar value.

A word on the inhibition: it is the drop in the measured response relative to a control, in per cent. What is called pIC50 is the IC50 on a negative log10 scale, so that one unit is a factor of ten.

Sequence of MAP kinase-interacting serine/threonine-protein kinase 1 (Homo sapiens) (Q9BUB5 whole entry, looked up): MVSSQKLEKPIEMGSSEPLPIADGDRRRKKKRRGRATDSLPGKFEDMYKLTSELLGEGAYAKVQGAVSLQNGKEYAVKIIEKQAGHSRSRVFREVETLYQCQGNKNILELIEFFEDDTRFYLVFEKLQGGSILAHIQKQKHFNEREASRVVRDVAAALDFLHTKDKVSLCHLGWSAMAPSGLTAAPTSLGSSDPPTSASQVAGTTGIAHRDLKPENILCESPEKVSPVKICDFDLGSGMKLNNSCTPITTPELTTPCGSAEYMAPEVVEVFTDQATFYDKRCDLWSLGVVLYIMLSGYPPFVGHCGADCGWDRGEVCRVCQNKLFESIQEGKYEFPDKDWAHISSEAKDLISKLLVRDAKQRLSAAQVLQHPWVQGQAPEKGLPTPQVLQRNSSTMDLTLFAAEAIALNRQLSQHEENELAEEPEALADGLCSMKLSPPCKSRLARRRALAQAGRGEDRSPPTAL

In the case of `CCOC(=O)c1oc2c(C(N)=O)c(O)cc(OC)c2c1C`, the figures for the inhibition in [1] and in series [2] were 21% and 41%, respectively.

In the case of `COc1cc(O)c(C(N)=O)c2oc(C(=O)NCc3ccccc3)c(C)c12`, the results for the inhibition in series [1] and in series [2] were 24% and 28%, respectively.

For `COc1cc(O)c(C(N)=O)c2oc(C(=O)NC3CCN(Cc4cc(Cl)ncn4)CC3)c(C)c12`, the inhibition in series [1] came out at 0%; in series [2], 11%.

For `COc1cc(O)c(C(N)=O)c2oc(C(=O)Nc3ccc(F)c(C(F)(F)F)c3)c(C)c12`, the results for the inhibition in series [1] and in series [2] were 18% and 35%, respectively.

Regarding `COc1cc(O)c(C(N)=O)c2oc(C(=O)NC3CCN(Cc4cccc(Cl)c4Cl)CC3)c(C)c12`, the inhibition was 18% in series [1] and 21% in series [2].

Regarding `COc1cc(OC)c2c(C)c(C(=O)NC3CCN(Cc4cccc(C(F)(F)F)c4)CC3)oc2c1`, the inhibition in [1] stood at 6%; in series [2] it was 35%.

Turning to `COc1cc(O)c(C(N)=O)c2oc(C(=O)NC3CCN(Cc4ccncc4)CC3)c(C)c12`, the inhibition in [1] worked out at 15%; in [2], 32%.

`COc1cc(O)c(C(N)=O)c2oc(C(=O)NC3CCN(Cc4ccc(F)cc4)CC3)c(C)c12`: the inhibition in series [1] was 8%; in series [2], 15%.

Take `COc1cc(O)c(C(N)=O)c2oc(C(=O)N3CCCCC3)c(C)c12`: the inhibition in series [1] came to 19%; in series [2], 23%.

For the molecule `COc1cc(O)c(C(N)=O)c2oc(C(=O)NC3CCN(Cc4ccc(Cl)cc4Cl)CC3)c(C)c12`, the inhibition in series [1] and in series [2] was 0% throughout.

For the molecule `COc1cc(O)c(C(N)=O)c2oc(C(=O)NC3CCCC3)c(C)c12`, the results for the inhibition in series [1] and in series [2] were 6% and 22%, respectively.

In the case of `COc1cc(O)c(C(N)=O)c2oc(C(=O)NC3CCN(Cc4c(Cl)cccc4Cl)CC3)c(C)c12`, the inhibition in [1] was determined as 1%; in series [2] it was 27%.

Turning to `Cc1c(C(=O)NC2CCN(Cc3cccc(C(F)(F)F)c3)CC2)oc2cc(O)ccc12`, the inhibition is 0% in series [1] and 28% in series [2].

Consider `COc1cc(O)c(C(N)=O)c2oc(C(=O)NCc3cccc(F)c3)c(C)c12`, for which the inhibition amounted to 11% in [1] and 23% in series [2].

Take `COc1cc(O)c(C(N)=O)c2oc(C(=O)NC3CCN(Cc4ccccc4F)CC3)c(C)c12`: the results for the inhibition in [1] and in [2] were 29% and 31%, respectively.

For the molecule `COc1cc(O)c(C(N)=O)c2oc(C(=O)NC3CCN(Cc4ccc(C)cc4)CC3)c(C)c12`, the results for the inhibition in series [1] and in series [2] were 27% and 40%, respectively.

Turning to `COc1cc(O)c(C(N)=O)c2oc(C(=O)NC3CCCCC3)c(C)c12`, the figures for the inhibition in series [1] and in series [2] were 20% and 28%, respectively.

Turning to `COc1cc(O)c(C(N)=O)c2oc(C(=O)NC3CCN(Cc4cccc(C(F)(F)F)c4)CC3)c(C)c12`, the pIC50 in series [3] is 6.56; in series [4], 5.56; in series [8], 5.50; in series [11], 5.20. Moreover, the Activity result in [5] was “Non-Toxic”. The inhibition in [6] was 59%; in [7], 41%; in series [1] it was 85%; in series [9], “Dose-dependent effect”; in [10] it was 20%; in series [2], 90%.

Take `COc1cc(O)c(C(N)=O)c2oc(C(=O)NC3CCN(Cc4ccc(Cl)cc4)CC3)c(C)c12`: the inhibition was determined as 29% in series [1] and 45% in [2].

For the molecule `COc1cc(O)c(C(N)=O)c2oc(C(=O)NCC3CCN(Cc4ccc(Cl)c(Cl)c4)CC3)c(C)c12`, the figures for the inhibition in [1] and in [2] were 21% and 38%, respectively.

As for `COc1cc(O)c(C(N)=O)c2oc(C(=O)N3CCOCC3)c(C)c12`, the inhibition in series [1] was found to be 12%; in series [2], 24%.

In the case of `COc1cc(O)c(C(N)=O)c2oc(C(=O)N(C)Cc3ccccc3)c(C)c12`, the inhibition in series [1] and in [2] was 0% each time.

On to `COc1cc(O)c(C(N)=O)c2oc(C(=O)N3CCN(c4ccccc4)CC3)c(C)c12`, for which the inhibition was 8% in [1] and 15% in [2].

As to `COc1cc(O)c(C(N)=O)c2oc(C(=O)NCC3CCN(C(=O)c4ccc(F)cc4)CC3)c(C)c12`, the inhibition in series [1] was 16%; in series [2], 23%.

On to `COc1cc(O)c(C(N)=O)c2oc(C(=O)NCCN(C)C)c(C)c12`, for which the values for the inhibition in series [1] and in series [2] were 19% and 24%, respectively.

Turning to `COc1cc(O)c(C(N)=O)c2oc(C(=O)Nc3ccccc3)c(C)c12`, the inhibition in series [1] and in series [2] was 0% in each case.

Regarding `Nc1ncnc2[nH]nc(Nc3ccc(F)cc3)c12`, the pIC50 in series [4] is 4.99; in series [8] it was 5.08; in series [11], 4.93.

On to `COc1cc(O)c(C(N)=O)c2oc(C(=O)NCC3CCN(Cc4cccc(C(F)(F)F)c4)CC3)c(C)c12`, for which the inhibition in series [1] amounted to 23%; in series [2], 49%.

For `COc1cc(O)c(C(N)=O)c2oc(C(=O)N(C)C)c(C)c12`, the inhibition in [1] turned out to be 24%; in [2] it was 45%.

Regarding `COc1ccc2c(C)c(C(=O)NC3CCN(Cc4cccc(C(F)(F)F)c4)CC3)oc2c1`, the inhibition in series [1] was 0%; in [2] it was 27%.

On to `COc1cc(O)c(C(N)=O)c2oc(C(=O)NC3CCN(C(=O)c4ccc(C(F)(F)F)cc4)CC3)c(C)c12`, for which the values for the inhibition in [1] and in series [2] were 26% and 29%, respectively.

Turning to `CCN1CCN(C(=O)c2oc3c(C(N)=O)c(O)cc(OC)c3c2C)CC1`, the negative logarithm of the IC50 (pIC50) in series [3] was 5.94; in series [4], 4.80; in series [8] it was 4.87; in [11], 4.73. The inhibition was 30% in series [6]; 7% in [7]; 36% in series [1]; 3% in [10]; 79% in series [2].

For the molecule `COc1cc(O)c(C(N)=O)c2oc(C(=O)NCC3CCN(Cc4ccc(F)cc4)CC3)c(C)c12`, the inhibition in series [1] came to 32%; in series [2] it was 41%.

For the molecule `COc1cc(O)c(C(N)=O)c2occ(C)c12`, the pIC50 in [3] was 6.13; in [4], 4.58; in [8], 4.61; in [11], 4.49. The inhibition was determined as 39% in series [6]; 49% in [7]; 43% in series [1]; 34% in series [10]; 77% in series [2].

Consider `Cc1c(C(=O)NC2CCN(Cc3cccc(C(F)(F)F)c3)CC2)oc2c(C(N)=O)c(O)cc(O)c12`, for which the values for the inhibition in series [1] and in [2] were 1% and 34%, respectively.

Consider `CNC(=O)c1oc2c(C(N)=O)c(O)cc(OC)c2c1C`, for which the values for the pIC50 in [3] and in [11] were 5.84 and below 4.30, respectively. Moreover, the inhibition stood at 39% in [6]; 26% in series [7]; 66% in [1]; 11% in series [10]; 73% in series [2].

Turning to `COc1cc(O)c(C(N)=O)c2oc(C(=O)NC3CCN(Cc4ccc(C(F)(F)F)cc4)CC3)c(C)c12`, the inhibition in series [1] was 24%; in series [2] it was 43%.

On to `COc1cc(O)c(C(N)=O)c2oc(C(=O)N3CCN(c4cccc(C(F)(F)F)c4)CC3)c(C)c12`, for which the inhibition in [1] was determined as 28%; in series [2], 61%.

In the case of `COc1cc(OC)c2c(C)c(C(=O)NC3CCN(Cc4cccc(C(F)(F)F)c4)CC3)oc2c1C(N)=O`, the results for the inhibition in series [1] and in series [2] were 2% and 29%, respectively.

As to `COc1cc(O)c(C(N)=O)c2oc(C(=O)N3CCN(c4ccc(F)cc4)CC3)c(C)c12`, the inhibition in series [1] came out at 5%; in series [2], 10%.

`COc1cc(O)c(C(N)=O)c2oc(C(=O)Nc3ccc(C)c(C(F)(F)F)c3)c(C)c12`: the pIC50 was 5.45 in series [3] and below 4.30 in [11]. Besides, the inhibition in [6] is 23%; in [7], 23%; in series [1], 75%; in [10], 12%; in series [2], 57%.
